Measured values published in ChEMBL document CHEMBL4819032, “Structure-based design of highly selective 2,4,5-trisubstituted pyrimidine CDK9 inhibitors as anti-cancer agents” (Eur J Med Chem, 2021).
Active and inactive are the calls of the source.

Tests used:
[1] = test system: A2780; assay: Induction of cell cycle arrest in human A2780 cells assessed as accumulation at S phase at 2 uM after 24 hrs by propidium iodide staining based flow cytometric analysis (reference value: 20%); assay type: functional
Summary of the method: (§1)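 4 × 10⁵ A2780 cells cultured 24 h in medium alone or with varying inhibitor concentrations, harvested into hypotonic fluorochrome solution (0.1% sodium citrate, 0.1% Triton X-100, propidium iodide, 100 ug/ml RNase A), and DNA content analysed by flow cytometry. Representative of three independent experiments.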

[2] = test system: A2780; assay: Induction of cell cycle arrest in human A2780 cells assessed as accumulation at G2/M phase at 5 uM after 24 hrs by propidium iodide staining based flow cytometric analysis (reference value: 21.6%); assay type: functional; summary of the method: as §1
[3] = test system: HCT-116; assay: Induction of apoptosis in human HCT-116 cells assessed as reduction in Mcl-1 protein expression at 5 uM after 6 to 12 hrs by Western blot analysis; assay type: functional, cell-based; settings: time 6-12 hrs
[4] = test system: A2780; assay: Induction of apoptosis in human A2780 cells assessed as necrotic cells at 0.5 uM after 24 hrs by Annexin V-FITC/PI staining based flow cytometric analysis (reference value: 3.6%); assay type: functional
Summary of the method: (§2)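 A2780 cells cultured 24 h in medium alone or with varying inhibitor concentrations, then stained with FITC-annexin V/PI per kit protocol and analysed by flow cytometry. Run in triplicate and repeated at least twice; significance by one-way ANOVA, p < 0.01.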

[5] = test system: A2780; assay: Induction of cell cycle arrest in human A2780 cells assessed as accumulation at G1/G0 phase at 1 uM after 24 hrs by propidium iodide staining based flow cytometric analysis (reference value: 56.7%); assay type: functional; summary of the method: as §1
[6] = test system: HCT-116; assay: Induction of apoptosis in human HCT-116 cells assessed as increase in p53 protein expression at 0.5 to 5 uM after 24 hrs by Western blot analysis; assay type: functional, cell-based; settings: dose 0.5-5 µM
[7] = test system: A2780; assay: Induction of apoptosis in human A2780 cells assessed as viable cells at 1 uM after 24 hrs by Annexin V-FITC/PI staining based flow cytometric analysis (reference value: 92%); assay type: functional; settings: read-out: Activity; summary of the method: as §2
[8] = target: T1, Serine/threonine-protein kinase Nek2 (Homo sapiens) (UniProt P51955); assay: Inhibition of recombinant human full length NEK2 using myelin basic protein as substrate incubated for 40 mins by scintillation counting method
T1 sequence (whole entry): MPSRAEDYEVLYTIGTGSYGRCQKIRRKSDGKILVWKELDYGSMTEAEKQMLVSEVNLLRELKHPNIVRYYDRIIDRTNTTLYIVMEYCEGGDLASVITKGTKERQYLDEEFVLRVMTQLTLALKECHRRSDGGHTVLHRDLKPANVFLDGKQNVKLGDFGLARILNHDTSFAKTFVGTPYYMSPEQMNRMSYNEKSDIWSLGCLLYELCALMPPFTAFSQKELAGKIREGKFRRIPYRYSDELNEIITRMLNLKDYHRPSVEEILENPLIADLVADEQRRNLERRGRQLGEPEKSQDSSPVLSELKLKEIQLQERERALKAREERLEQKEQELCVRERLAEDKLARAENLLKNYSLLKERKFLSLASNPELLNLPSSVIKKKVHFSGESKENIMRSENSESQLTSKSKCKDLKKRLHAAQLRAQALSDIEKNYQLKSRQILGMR
Summary of the method: (§3)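 The 60-kinase diversity panel was run as a radiometric assay with ATP at each kinase's Km(app). Compound was tested at one fixed concentration across all kinases.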

[9] = test system: HT-29; assay: Growth inhibition of human HT-29 cells after 48 hrs by MTT assay; assay type: functional
[10] = test system: Aurora kinase A (Homo sapiens), O14965 [UNDEFINED MUTATION]; assay: Inhibition of recombinant human full length Aurora-A I31F mutant using LRRASLG as substrate incubated for 40 mins by scintillation counting method; summary of the method: as §3
[11] = test system: HCT-116; assay: Induction of apoptosis in human HCT-116 cells assessed as increase in cleaved-PARP protein expression at 0.5 to 5 uM after 24 hrs by Western blot analysis; assay type: functional, cell-based; settings: dose 0.5-5 µM
[12] = species on record: Homo sapiens; assay: Selectivity index, ratio of Ki for inhibition of recombinant human full length CDK2/Cyclin A to Ki for inhibition of recombinant human full length CDK9/Cyclin T1
Summary of the method: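 Ratio of apparent Ki values for the two CDK/cyclin complexes. Each Ki is derived from an IC50 (10-point radiometric dose-response, ATP at Km(app)) using the kinase's Km(ATP). The selectivity index is defined as Ki(CDK2)/Ki(CDK9).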

[13] = test system: HCT-116; assay: Induction of apoptosis in human HCT-116 cells assessed as reduction in XIAP protein expression after 24 hrs by Western blot analysis; assay type: functional, cell-based; settings: dose 0.5-5 µM
[14] = test system: A2780; assay: Growth inhibition of human A2780 cells after 48 hrs by MTT assay; assay type: functional
[15] = test system: A2780; assay: Induction of apoptosis in human A2780 cells assessed as necrotic cells at 1 uM after 24 hrs by Annexin V-FITC/PI staining based flow cytometric analysis (reference value: 3.6%); assay type: functional; summary of the method: as §2
[16] = test system: A2780; assay: Induction of apoptosis in human A2780 cells assessed as late apoptotic cells at 2 uM after 24 hrs by Annexin V-FITC/PI staining based flow cytometric analysis (reference value: 2.8%); assay type: functional; summary of the method: as §2
[17] = test system: A2780; assay: Induction of apoptosis in human A2780 cells assessed as early apoptotic cells at 1 uM after 24 hrs by Annexin V-FITC/PI staining based flow cytometric analysis (reference value: 1.6%); assay type: functional; summary of the method: as §2
[18] = test system: A549; assay: Growth inhibition of human A549 cells after 48 hrs by MTT assay; assay type: functional
[19] = test system: A2780; assay: Induction of cell cycle arrest in human A2780 cells assessed as accumulation at pre-G1 phase at 2 uM after 24 hrs by propidium iodide staining based flow cytometric analysis (reference value: 1.2%); assay type: functional
[20] = test system: HeLa; assay: Growth inhibition of human HeLa cells after 48 hrs by MTT assay; assay type: functional
[21] = test system: A2780; assay: Induction of apoptosis in human A2780 cells assessed as increase in p53 protein expression at 0.5 to 5 uM after 24 hrs by Western blot analysis; assay type: functional, cell-based; settings: dose 0.5-5 µM
Summary of the method: (§4)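 A2780 cells treated for 24 h over a concentration series, then lysates analysed by Western blotting.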

[22] = test system: A2780; assay: Induction of apoptosis in human A2780 cells assessed as increase in p21 protein expression at 0.5 to 5 uM after 24 hrs by Western blot analysis; assay type: functional, cell-based; settings: dose 0.5-5 µM; summary of the method: as §4
[23] = target: CDK9/cyclin T1 (Homo sapiens, UniProt P50750); assay: Inhibition of recombinant human full length CDK9/Cyclin T1 using KTFCGTPEYLAPEVRREPRILSEEEQEMFRDFDYIADWC as substrate incubated for 40 mins in presence of [gamma-33P]-ATP by scintillation counting method; assay type: protein-complex assay
Summary of the method: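 Radiometric kinase assay with ATP at each kinase's Km(app). IC50 values come from 10-point dose-response curves, and apparent Ki is calculated from IC50 and the kinase's Km(ATP).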

[24] = test system: A2780; assay: Induction of cell cycle arrest in human A2780 cells assessed as accumulation at G2/M phase at 1 uM after 24 hrs by propidium iodide staining based flow cytometric analysis (reference value: 21.6%); assay type: functional; summary of the method: as §1
[25] = target: CDK2/Cyclin A2 (Homo sapiens, UniProt P24941); assay: Inhibition of recombinant human full length CDK2/Cyclin A using histone H1 as substrate incubated for 40 mins in presence of [gamma-33P]-ATP by scintillation counting method; assay type: protein-complex assay

Chain of CDK9/cyclin T1 (O60563 whole entry): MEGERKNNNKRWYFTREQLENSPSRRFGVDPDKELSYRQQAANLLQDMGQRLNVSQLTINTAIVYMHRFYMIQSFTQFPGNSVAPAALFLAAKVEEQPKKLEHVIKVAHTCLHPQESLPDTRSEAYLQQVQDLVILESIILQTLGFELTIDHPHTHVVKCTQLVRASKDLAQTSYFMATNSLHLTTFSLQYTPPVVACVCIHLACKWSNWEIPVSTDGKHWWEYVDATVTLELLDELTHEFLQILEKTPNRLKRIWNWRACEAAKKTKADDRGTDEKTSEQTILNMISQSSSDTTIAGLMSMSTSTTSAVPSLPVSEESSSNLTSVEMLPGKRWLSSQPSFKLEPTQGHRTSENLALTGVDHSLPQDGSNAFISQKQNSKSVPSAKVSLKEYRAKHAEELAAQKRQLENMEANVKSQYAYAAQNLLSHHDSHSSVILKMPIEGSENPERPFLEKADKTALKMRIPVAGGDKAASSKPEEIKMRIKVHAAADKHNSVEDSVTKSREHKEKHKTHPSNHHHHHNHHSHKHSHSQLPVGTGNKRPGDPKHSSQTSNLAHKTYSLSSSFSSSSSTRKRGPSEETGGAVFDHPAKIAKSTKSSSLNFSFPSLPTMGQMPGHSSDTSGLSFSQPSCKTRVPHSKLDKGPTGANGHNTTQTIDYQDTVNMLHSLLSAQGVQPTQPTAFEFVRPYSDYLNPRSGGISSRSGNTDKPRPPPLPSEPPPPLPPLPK
Chain of CDK9/cyclin T1 (P50750 whole entry): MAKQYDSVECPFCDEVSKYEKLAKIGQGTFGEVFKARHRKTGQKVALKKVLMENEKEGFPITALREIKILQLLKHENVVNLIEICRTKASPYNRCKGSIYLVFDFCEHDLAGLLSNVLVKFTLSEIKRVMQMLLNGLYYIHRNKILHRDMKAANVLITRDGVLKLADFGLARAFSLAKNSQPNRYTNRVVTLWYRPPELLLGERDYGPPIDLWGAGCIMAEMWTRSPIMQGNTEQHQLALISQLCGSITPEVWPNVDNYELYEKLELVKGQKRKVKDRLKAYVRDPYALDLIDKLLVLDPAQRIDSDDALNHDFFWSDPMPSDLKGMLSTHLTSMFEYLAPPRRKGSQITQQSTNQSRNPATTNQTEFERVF
Chain of Aurora kinase A (Homo sapiens), O14965 [UNDEFINED MUTATION] (O14965 whole entry, looked up, stated change not applied): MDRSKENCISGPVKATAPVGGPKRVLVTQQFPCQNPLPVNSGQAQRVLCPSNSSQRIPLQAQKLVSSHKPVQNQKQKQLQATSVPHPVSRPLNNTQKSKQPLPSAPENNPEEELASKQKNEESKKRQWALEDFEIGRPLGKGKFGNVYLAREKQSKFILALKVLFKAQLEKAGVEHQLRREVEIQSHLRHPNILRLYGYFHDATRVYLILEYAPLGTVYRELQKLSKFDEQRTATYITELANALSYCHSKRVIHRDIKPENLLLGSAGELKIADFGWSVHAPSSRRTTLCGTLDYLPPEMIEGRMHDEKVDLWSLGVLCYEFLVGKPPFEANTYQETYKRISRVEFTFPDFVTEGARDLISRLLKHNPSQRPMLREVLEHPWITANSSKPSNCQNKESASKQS

inhibition [8]: Active | GI50 [9]: 2100 nM | inhibition [10]: Active | Ratio Ki [12]: 125 | GI50 [14]: 640 nM | GI50 [18]: 1540 nM | GI50 [20]: 800 nM | Ki [23]: 10 nM | Ki [25]: 1250 nM
SMILES: CNc1nc(C)c(-c2nc(Nc3cccc(N4CCN5CCC4CC5)c3)ncc2C)s1
Activity [1]: 8.3% | Activity [2]: 23.5% | Activity [3]: Active | Activity [4]: 1.9% | Activity [5]: 50.5% | Activity [6]: Active | viability at 1 µM [7]: 74.4% | Activity [11]: Active | Activity [13]: Dose-Dependent Effect | Activity [15]: 3% | Activity [16]: 15.5% | Activity [17]: 9.3% | Activity [19]: 8.3% | Activity [21]: Active | Activity [22]: Active | Activity [24]: 34.2%
